Assay [1] deals with H9c2. Briefly: Cytoprotective activity against OGD-induced ischemic cell death in rat H9c2 cells assessed as cell death at 10 uM for 30 mins by DAPI analysis. Type of assay: functional. The procedure, abridged:
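H9c2 rat heart cells grown in DMEM with 10% FBS and penicillin/streptomycin at 37 °C in 5% CO2. Compound added 30 min before and during oxygen-glucose deprivation. Cells fixed with 0.5% Triton X-100 in PBS for 15 min, then DAPI-stained. Nuclei counted by fluorescence microscopy in three random fields of at least 300 cells to give % dead cells. Mean ± SEM.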

Assay [2] relates to H9c2. Briefly: Cytoprotective activity against OGD-induced ischemic cell death in rat H9c2 cells assessed as cell death at 10 uM for 30 mins by LDH release assay. Type of assay: functional. Put shortly:
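H9c2 rat heart cells grown in DMEM with 10% FBS and penicillin/streptomycin at 37 °C in 5% CO2. Pretreated with compound for 30 min, then kept on compound during oxygen-glucose deprivation. Cell death read as LDH released, expressed as a percentage of LDH released by full lysis with 0.1% Triton X-100. Mean ± SEM; Student's t-test.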

Assay [3] in a line: Cytoprotective activity against OGD-induced ischemic cell death in Sprague-Dawley rat primary cardiac myocytes assessed as inhibition of cell death treated for 6 hrs by counting DAPI-stained nuclei. To be noted: Cardiac muscle cell.

Here are results for 17 molecules from ChEMBL document CHEMBL1268997, “Synthesis and biological evaluation of 3-substituted-benzofuran-2-carboxylic esters as a novel class of ischemic cell death inhibitors” (Bioorg Med Chem Lett, 2010).

On to `COC(=O)c1oc2ccccc2c1NC(=O)CNc1ccc(Br)cc1`, for which the Activity with H9c2 [1] came out at 22.37%; in the assay on H9c2 [2] it was 60.32%.
In general, EC50 refers to the concentration at which the effect is half-maximal. Turning to `COC(=O)c1oc2ccccc2c1NC(=O)COc1ccc(Br)cc1`, the Activity in the assay on H9c2 [1] turned out to be 13.17%; in the assay on H9c2 [2], 36.17%. In assay [3], the 50% effective concentration (EC50) came to 1180 nM.
For the molecule `COC(=O)c1oc2ccccc2c1NC(=O)CSc1ccc(N)cc1`, the Activity in the assay with H9c2 [1] is 16.54%; with H9c2 [2], 40.15%.
On to `COC(=O)c1oc2ccccc2c1NC(=O)CSc1ccccc1Br`, for which the Activity with H9c2 [1] is given as 13.63%; with H9c2 [2], 41.01%.
Consider `COC(=O)c1oc2ccccc2c1NC(=O)CSc1ccc(C)cc1`, for which the Activity is 21.57% with H9c2 [1] and 56.39% with H9c2 [2].
`COC(=O)c1oc2ccccc2c1NC(=O)CCc1ccccc1`: the Activity with H9c2 [1] came to 15.94%; in the assay with H9c2 [2], 38.72%.
On to `COC(=O)c1oc2ccccc2c1NC(=O)CSc1cccc(Br)c1`, for which the Activity stood at 16.85% in the assay with H9c2 [1] and 39.51% in the assay with H9c2 [2].
Regarding `COC(=O)c1oc2ccccc2c1NC(=O)CSc1ccccc1`, the Activity with H9c2 [1] is recorded as 15.97%; with H9c2 [2] it was 40.93%.
Regarding `COC(=O)c1oc2ccccc2c1NC(=O)CSc1ccc([N+](=O)[O-])cc1`, the Activity in the assay on H9c2 [1] was 6.18%; in the assay with H9c2 [2] it was 30.21%. Also, the EC50 in assay [3] amounted to 532 nM.
Consider `COC(=O)c1oc2ccccc2c1NC(=O)CNc1ccccc1`, for which the Activity is 21.04% with H9c2 [1] and 62.76% with H9c2 [2].
Regarding `COC(=O)c1sc2ccccc2c1NC(=O)CSc1ccc(Br)cc1`, the values for the Activity in the assay on H9c2 [1] and in the assay on H9c2 [2] were 13.92% and 41.31%, respectively.
Turning to `COC(=O)c1oc2cccc(Cl)c2c1NC(=O)CSc1ccc(Br)cc1`, the Activity with H9c2 [1] amounted to 8.94%; in the assay on H9c2 [2], 35.48%. In addition, the EC50 in assay [3] amounted to 630 nM.
`COC(=O)c1oc2ccccc2c1NC(=O)CSc1ccc(Br)cc1`: the figures for the Activity with H9c2 [1] and with H9c2 [2] were 10.59% and 32.39%, respectively. In assay [3], the EC50 is 778 nM.
The corresponding values for `COC(=O)c1oc2ccccc2c1NC(=O)CCSc1ccccn1` are 11.55%, 36.07% and 929 nM.
The corresponding values for `COC(=O)c1oc2ccccc2c1NC(=O)CSc1ccc(OC)cc1` are 9.73%, 40.34% and 752 nM.
As for `COC(=O)c1oc2cccc(Cl)c2c1NC(=O)CCSc1ccccn1`, the values for the Activity in the assay with H9c2 [1] and in the assay with H9c2 [2] were 7.02% and 29.46%, respectively. For the same molecule, in assay [3], the EC50 came to 557 nM.
With `COC(OC)[C@@]1(C)Oc2ccc(N)cc2[C@@H](N/C(=N/Cc2ccccc2)NC#N)[C@@H]1O`, the figures for the Activity with H9c2 [1] and in the assay on H9c2 [2] were 15.54% and 43.33%, respectively. The EC50 in assay [3] turned out to be 1110 nM.
